Results on 71 molecules are retold here after ChEMBL document CHEMBL4513216, “Probing the Open Global Health Chemical Diversity Library for Multistage-Active Starting Points for Next-Generation Antimalarials” (ACS Infect Dis, 2020).

The structures appear in SMILES notation.

A short description of the data set: Toxicity liver stage against HepG2, at 10uM. The data set is classed as cell-based. Set-up: test concentration 10 uM, cell line HepG2-A16-CD81EGFP. Particulars: human, HepG2-A16-CD81EGFP cells; read-out: INHIBITION
In short, it runs like this: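 Uninfected HepG2-A16-CD81EGFP cells, 3 × 10^3 per well, 1536-well, plated on prespotted compound at 10 μM final, parasite-free screening media added to match infected plates; puromycin 10 μM positive, DMSO 0.5% negative; run in parallel with 48 h PbLuc assay at 37 °C, 5% CO2; viability by CellTiter-Glo luminescence, normalized to controls.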
As for `Cc1cc(Br)cnc1NCCN1CCC(N(C)C)CC1`, the cytotoxicity at 10 µM was -10.6%.
`COc1ccc(C(=O)NS(=O)(=O)c2ccc(CNC(C)=O)s2)cc1`: the cytotoxicity at 10 µM was determined as 1.81%.
Consider `Cc1nnc2n1CCN(C(=O)c1cc(C)n(-c3ccccn3)c1C)C2`, for which the cytotoxicity at 10 µM was determined as 0.765%.
Take `c1cnnc(N2CCCC(NCc3ccc(-n4cncn4)cc3)C2)c1` (stereo unspecified): the cytotoxicity at 10 µM was -3.14%.
Turning to `CC(Cn1cccn1)NC(=O)NCc1ccc(C(N)=O)cc1` (stereo unspecified), the cytotoxicity at 10 µM was -3.2%.
With `CNc1cc(C)nc(C2CN(Cc3cncs3)CCO2)c1` (stereo unspecified), the cytotoxicity at 10 µM was -12.3%.
The result for `CCOCc1cnc2n1CCN(C(=O)Cc1cccs1)C2C` (stereo unspecified) reads 8.04%; that for `CCn1cc2c(n1)CN(Cc1ccncc1)CC2COCC1CC1` (stereo unspecified), 6.59%.
Next, `CNC(=O)[C@H]1C[C@@H]2CN(C(=O)c3ccc(C)nc3)C[C@@H]2N1C`: -107%; `CO[C@@H]1CCN(c2ncc(F)cn2)[C@@H]2CN(CC3CC3)C[C@@H]21`: 12.3%.
`O=C(NCCNc1ncccn1)N(Cc1ccc(F)cc1F)C1CC1`: the cytotoxicity at 10 µM was -2.84%.
`NCC1Cc2cc(-c3cncc(C(=O)N4CCOCC4)n3)cc(Cl)c2O1` (stereo unspecified): the cytotoxicity at 10 µM is -42.8%.
With `COc1cccc(S(=O)(=O)CCN2CCn3c(C)nnc3C2)c1`, the cytotoxicity at 10 µM is -18.7%.
Next, `Cc1noc(C)c1CN1CCCC2(CCN(C(=O)N3CCOCC3)C2)C1` (stereo unspecified): 3.35%; `CC(=O)N1CCCC(c2ccccn2)C1` (stereo unspecified): -23.7%; `Cc1ccc(C)c2c(C)c(C(=O)NCCCn3cnnc3)[nH]c12`: 6.28%.
The result for `CCn1ccnc1CN1CCN(CC(O)Cn2cccn2)CC1` (stereo unspecified) reads -5.97%.
`CCn1cc(CN(C)S(=O)(=O)c2cnn(CC)c2C)c(C)n1`: the cytotoxicity at 10 µM amounted to 3.13%.
For the molecule `CC(C)c1nc(C2CCCN2C(=O)c2cnc[nH]2)no1` (stereo unspecified), the cytotoxicity at 10 µM was -6.49%.
The result for `Cc1nc(NC(=O)c2nn(-c3ccc(F)cc3C)cc2O)n[nH]1` reads -7.3%.
As to `Cc1cccnc1NC(=O)C1CCN(C(C)C(=O)NC(C)(C)C)CC1` (stereo unspecified), the cytotoxicity at 10 µM was 3.15%.
Next, `Cc1nn(C)c2nc(N(C)CCN(C)C3CCCC3)sc12`: 3.55%; `CCC(O)CN(Cc1cccc(C(=O)N(C)C)c1)c1ccccc1` (stereo unspecified): 0.503%.
Regarding `CN(C)C(=O)N1CCC2(CC1)C(c1cnn(C)c1)CC(=O)N2C` (stereo unspecified), the cytotoxicity at 10 µM was -78.2%.
Next, `COCC1CC2(CCN(c3ccc(C)nn3)CC2)CN1C(C)C` (stereo unspecified): -112%; `O=S1(=O)COCCN1Cc1ccc(F)cc1Cl`: 14.7%.
Next, `Cc1cc(C)c(C(=O)N2CCOCC2c2c(C)nn(C)c2C)o1` (stereo unspecified): -2.48%.
Consider `O=C(c1ccc[nH]1)N1CCO[C@H]2CC(COCc3ccccn3)C[C@@H]21` (stereo partly specified), for which the cytotoxicity at 10 µM stood at 0.718%.
The result for `CCc1c(C)sc2ncnc(N3C[C@H](O)[C@@H](N4CCCC4)C3)c12` reads -4.36%; that for `COc1ccc(CCC(=O)N2CCCC2Cn2cc(C)cn2)cc1F` (stereo unspecified), 2.36%.
`NC(=O)c1ccc(N2CCCCC2)c(NC(=O)c2ccc(Br)cc2)c1`: the cytotoxicity at 10 µM amounted to 11.1%.
Consider `O=C(O)CN1CCCC2(CCN2Cc2cccc(F)c2)C1` (stereo unspecified), for which the cytotoxicity at 10 µM was -108%.
As to `CC(=O)N1N=C(c2ccccc2)OC1C(=O)N(C)CCc1ccccc1` (stereo unspecified), the cytotoxicity at 10 µM stood at 3.54%.
Next, `CC(C)(C)C(=O)N[C@H]1CC[C@H](Nc2nccc(-c3ccncc3)n2)C1`: 5.05%; `COCCNC(=O)CCNc1ccc(Cl)cn1`: -5.22%; `COc1ccccc1OCC(=O)Nc1ncccc1OC(F)F`: 7.25%.
`O=S(=O)(C1CC1)N1CCC(Cn2cccn2)CC1`: the cytotoxicity at 10 µM is -8.29%.
As for `O=C(NC1CCS(=O)(=O)C1)c1cc(Sc2ncccn2)ccn1` (stereo unspecified), the cytotoxicity at 10 µM was 12%.
As to `CCc1nc(C)ncc1C(=O)N1CC(C)CN(C)c2ccccc21` (stereo unspecified), the cytotoxicity at 10 µM was 10.7%.
For the molecule `O=C(NC1CCCC1)c1ccc(COCC(F)(F)F)o1`, the cytotoxicity at 10 µM amounted to 10.6%.
As to `CCn1ncc(CN2C[C@@H]3CCCN3C[C@H]2CCSC)c1C`, the cytotoxicity at 10 µM was -19.1%.
Next, `CC(C)C1CN(Cc2c[nH]cn2)CCCN1CC1CC1` (stereo unspecified): 0.127%; `O=C1CCC2(CCC(NCc3ccc4c(c3)OCO4)CC2)N1` (stereo unspecified): 1.97%.
The result for `CN1CC(C(=O)NCc2ccc(OCc3cccnc3)cc2)CC1=O` (stereo unspecified) reads 17.7%; that for `COCC(c1cccc(C(F)(F)F)c1)N(C)C(=O)c1ccoc1` (stereo unspecified), -3.84%; that for `CCCSCC(=O)N1CCN(c2ccc(C)cc2)CC1C` (stereo unspecified), -165%.
The result for `O=C(CCn1cncn1)NCC1CCS(=O)(=O)C1` (stereo unspecified) reads -48.3%; that for `COc1ccc2c(c1)NC(C1CCN(C(=O)C3CC3)CC1)NS2(=O)=O` (stereo unspecified), 0.0454%; that for `CCN1CCCC(O)(CN(C)Cc2ccc(C)o2)C1` (stereo unspecified), -3.65%.
For `CCc1csc(C2CCCN(C(=O)c3ccc4c(c3)OCO4)C2)n1` (stereo unspecified), the cytotoxicity at 10 µM stood at 1.71%.
For the molecule `CCc1nc(CN2CCCC(NCCn3cncn3)C2)no1` (stereo unspecified), the cytotoxicity at 10 µM is -7.24%.
Regarding `Cc1nccc(N[C@H]2CN(C(=O)CN3CCCC3=O)C[C@@H]2C(C)C)n1`, the cytotoxicity at 10 µM is -2.14%.
`Cc1cc2c(cc1Cl)C=CC1(CCN(C(=O)N3CCOCC3)CC1)O2`: the cytotoxicity at 10 µM amounted to 23.2%.
Next, `CC(C)NS(=O)(=O)c1cc(C(=O)O)cc(-c2ccccc2CN(C)C)c1`: 6.41%; `COc1ccccc1S(=O)(=O)N1CCC2(CC1)[C@H](O)C[C@@H]2O`: 9.12%.
Next, `O=C([C@H]1CCCO1)N1CCC2(CC1)Cc1ccccc1CNC2=O`: -101%.
The result for `COc1cc2cc(C(=O)O)n(C)c2c(OC)c1OC` reads 12.8%; that for `Cc1nc(CN(C)Cc2cn[nH]c2-c2ccc(F)cc2)c[nH]1`, -17.8%.
As to `O=C(c1cnc2ccc(F)cc2c1NCc1ccccn1)N1CCCC1`, the cytotoxicity at 10 µM is 3%.
`Cc1cncc(Oc2ccc(CN)cc2)n1`: the cytotoxicity at 10 µM stood at 9.81%.
Take `CO[C@@H]1CCN(C(=O)c2cc(C)on2)C[C@@H]1Cc1ccccc1`: the cytotoxicity at 10 µM came out at 1.11%.
`Cc1cc(NC(=O)CN2CCn3c(nnc3C(C)C)C2)n(C)n1`: the cytotoxicity at 10 µM was -5.39%.
Next, `Cc1c(C2SCC(=O)Nc3c2c(O)nn3C2CCCC2)cnn1C` (stereo unspecified): 1.58%; `O=C(c1ccc2c(c1)CCO2)N1CCN(c2ccc(Cl)cn2)CC1`: 9.56%.
The result for `Cc1nc(O)c2nnn(C[C@H]3CCCN3C(=O)c3cccs3)c2n1` reads -25.6%.
The result for `COCC(=O)N1CCC2(CC1)CC(OC)CO2` (stereo unspecified) reads -1.56%.
For the molecule `CC(C(=O)NCCN1CCOCC1)n1cncn1` (stereo unspecified), the cytotoxicity at 10 µM was -2.85%.
The result for `CNC(=O)CN1CCO[C@H]2CN(CC3CC3)C[C@H]21` reads 6.25%; that for `CC(C)n1cc(CN2CCCN(C(=O)CC3CCCCC3)CC2)cn1`, -10.8%.
`CN1CCC2(CCN(C(=O)c3ccccc3)CC2)C1`: the cytotoxicity at 10 µM was -2.36%.
Consider `O=C(C1CC=CC1)N1C[C@@H](OCc2cccnc2)[C@H]2OCCC[C@H]21`, for which the cytotoxicity at 10 µM was 2.74%.
